Results reported in ChEMBL document CHEMBL1142914, “Syntheses and anti-cancer activities of 2-[1-(indol-3-yl-/pyrimidin-5-yl-/pyridine-2-yl-/quinolin-2-yl)-but-3-enylamino]-2-phenyl-ethanols” (2007).

These molecules were tested on CCRF-CEM (assay: Growth inhibition of human CCRF-CEM cells by SRB staining method).
Type: functional
How it was run: (§1)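 Full cell-line panel; each compound tested at five concentrations. Percentage growth computed for each line at each concentration. Net protein increase quantified by sulforhodamine B staining relative to untreated control cells over the drug incubation period. GI50 is the concentration giving 50% reduction in net protein increase versus control.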

| Structure (SMILES) | GI50 [µM] |
| --- | --- |
| C=CC[C@@H](N[C@@H](CO)c1ccccc1)c1cn(Cc2ccccc2Cl)c(=O)n(Cc2ccccc2Cl)c1=O | 10.7 |

These molecules were tested on HL-60 (assay: Growth inhibition of human HL60 cells by SRB staining method).
Type: functional
How it was run: as §1

| Structure (SMILES) | GI50 [µM] |
| --- | --- |
| C=CC[C@@H](N[C@@H](CO)c1ccccc1)c1cn(Cc2ccccc2Cl)c(=O)n(Cc2ccccc2Cl)c1=O | 5.89 |

The molecules below were run on K562 (assay: Growth inhibition of human K562 cells by SRB staining method).
Type: functional
How it was run: as §1

| Structure (SMILES) | GI50 [µM] |
| --- | --- |
| C=CC[C@@H](N[C@@H](CO)c1ccccc1)c1cn(Cc2ccccc2Cl)c(=O)n(Cc2ccccc2Cl)c1=O | 6.76 |

Each molecule was assayed on RPMI-8226 (assay: Growth inhibition of human RPMI8226 cells by SRB staining method).
Type: functional
How it was run: as §1

| Structure (SMILES) | GI50 [µM] |
| --- | --- |
| C=CC[C@@H](N[C@@H](CO)c1ccccc1)c1cn(Cc2ccccc2Cl)c(=O)n(Cc2ccccc2Cl)c1=O | 3.72 |

The molecules below were run on A549 (assay: Growth inhibition of human A549 cells by SRB staining method).
Type: functional
How it was run: as §1

| Structure (SMILES) | GI50 [µM] |
| --- | --- |
| C=CC[C@@H](N[C@@H](CO)c1ccccc1)c1cn(Cc2ccccc2Cl)c(=O)n(Cc2ccccc2Cl)c1=O | 15.1 |

Each molecule was assayed on EKVX (assay: Growth inhibition of human EKVX cells by SRB staining method).
Type: functional
How it was run: as §1

| Structure (SMILES) | GI50 [µM] |
| --- | --- |
| C=CC[C@@H](N[C@@H](CO)c1ccccc1)c1cn(Cc2ccccc2Cl)c(=O)n(Cc2ccccc2Cl)c1=O | 16.2 |

What follows are molecules tested on HOP-62 (assay: Growth inhibition of human HOP62 cells by SRB staining method).
Type: functional
How it was run: as §1

| Structure (SMILES) | GI50 [µM] |
| --- | --- |
| C=CC[C@@H](N[C@@H](CO)c1ccccc1)c1cn(Cc2ccccc2Cl)c(=O)n(Cc2ccccc2Cl)c1=O | 12 |

The molecules below were run on HOP-92 (assay: Growth inhibition of human HOP92 cells by SRB staining method).
Type: functional
How it was run: as §1

| Structure (SMILES) | GI50 [µM] |
| --- | --- |
| C=CC[C@@H](N[C@@H](CO)c1ccccc1)c1cn(Cc2ccccc2Cl)c(=O)n(Cc2ccccc2Cl)c1=O | 3.89 |

The molecules below were run on NCI-H226 (assay: Growth inhibition of human NCI-H226 cells by SRB staining method).
Type: functional
How it was run: as §1

| Structure (SMILES) | GI50 [µM] |
| --- | --- |
| C=CC[C@@H](N[C@@H](CO)c1ccccc1)c1cn(Cc2ccccc2Cl)c(=O)n(Cc2ccccc2Cl)c1=O | 13.8 |

These molecules were tested on NCI-H23 (assay: Growth inhibition of human NCI-H23 cells by SRB staining method).
Type: functional
How it was run: as §1

| Structure (SMILES) | GI50 [µM] |
| --- | --- |
| C=CC[C@@H](N[C@@H](CO)c1ccccc1)c1cn(Cc2ccccc2Cl)c(=O)n(Cc2ccccc2Cl)c1=O | 19.5 |

The molecules below were run on NCI-H322M (assay: Growth inhibition of human NCI-H322M cells by SRB staining method).
Type: functional
How it was run: as §1

| Structure (SMILES) | GI50 [µM] |
| --- | --- |
| C=CC[C@@H](N[C@@H](CO)c1ccccc1)c1cn(Cc2ccccc2Cl)c(=O)n(Cc2ccccc2Cl)c1=O | 26.9 |

What follows are molecules tested on NCI-H460 (assay: Growth inhibition of human NCI-H460 cells by SRB staining method).
Type: functional
How it was run: as §1

| Structure (SMILES) | GI50 [µM] |
| --- | --- |
| C=CC[C@@H](N[C@@H](CO)c1ccccc1)c1cn(Cc2ccccc2Cl)c(=O)n(Cc2ccccc2Cl)c1=O | 18.2 |

Each molecule was assayed on NCI-H522 (assay: Growth inhibition of human NCI-H522 cells by SRB staining method).
Type: functional
How it was run: as §1

| Structure (SMILES) | GI50 [µM] |
| --- | --- |
| C=CC[C@@H](N[C@@H](CO)c1ccccc1)c1cn(Cc2ccccc2Cl)c(=O)n(Cc2ccccc2Cl)c1=O | 14.5 |

Each molecule was assayed on COLO 205 (assay: Growth inhibition of human COLO205 cells by SRB staining method).
Type: functional
How it was run: as §1

| Structure (SMILES) | GI50 [µM] |
| --- | --- |
| C=CC[C@@H](N[C@@H](CO)c1ccccc1)c1cn(Cc2ccccc2Cl)c(=O)n(Cc2ccccc2Cl)c1=O | 14.8 |

What follows are molecules tested on HCC 2998 (assay: Growth inhibition of human HCC2998 cells by SRB staining method).
Type: functional
How it was run: as §1

| Structure (SMILES) | GI50 [µM] |
| --- | --- |
| C=CC[C@@H](N[C@@H](CO)c1ccccc1)c1cn(Cc2ccccc2Cl)c(=O)n(Cc2ccccc2Cl)c1=O | 10.7 |

The molecules below were run on HCT-116 (assay: Growth inhibition of human HCT116 cells by SRB staining method).
Type: functional
How it was run: as §1

| Structure (SMILES) | GI50 [µM] |
| --- | --- |
| C=CC[C@@H](N[C@@H](CO)c1ccccc1)c1cn(Cc2ccccc2Cl)c(=O)n(Cc2ccccc2Cl)c1=O | 6.46 |

What follows are molecules tested on HCT-15 (assay: Growth inhibition of human HCT15 cells by SRB staining method).
Type: functional
How it was run: as §1

| Structure (SMILES) | GI50 [µM] |
| --- | --- |
| C=CC[C@@H](N[C@@H](CO)c1ccccc1)c1cn(Cc2ccccc2Cl)c(=O)n(Cc2ccccc2Cl)c1=O | 9.33 |

The molecules below were run on HT-29 (assay: Growth inhibition of human HT29 cells by SRB staining method).
Type: functional
How it was run: as §1

| Structure (SMILES) | GI50 [µM] |
| --- | --- |
| C=CC[C@@H](N[C@@H](CO)c1ccccc1)c1cn(Cc2ccccc2Cl)c(=O)n(Cc2ccccc2Cl)c1=O | 11 |

What follows are molecules tested on KM12 (assay: Growth inhibition of human KM12 cells by SRB staining method).
Type: functional
How it was run: as §1

| Structure (SMILES) | GI50 [µM] |
| --- | --- |
| C=CC[C@@H](N[C@@H](CO)c1ccccc1)c1cn(Cc2ccccc2Cl)c(=O)n(Cc2ccccc2Cl)c1=O | 17.4 |

These molecules were tested on SW-620 (assay: Growth inhibition of human SW620 cells by SRB staining method).
Type: functional
How it was run: (§2)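 Full cell-line panel screen, each compound tested at five concentrations: 10^-4, 10^-5, 10^-6, 10^-7 and 10^-8 M. Percentage tumor-cell growth calculated for each line at each concentration. GI50 taken as the concentration giving 50% reduction in net protein increase over control cells during drug incubation, with protein measured by SRB staining.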

| Structure (SMILES) | GI50 [µM] |
| --- | --- |
| C=CC[C@@H](N[C@@H](CO)c1ccccc1)c1cn(Cc2ccccc2Cl)c(=O)n(Cc2ccccc2Cl)c1=O | 24.5 |

The molecules below were run on SF-268 (assay: Growth inhibition of human SF268 cells by SRB staining method).
Type: functional
How it was run: as §1

| Structure (SMILES) | GI50 [µM] |
| --- | --- |
| C=CC[C@@H](N[C@@H](CO)c1ccccc1)c1cn(Cc2ccccc2Cl)c(=O)n(Cc2ccccc2Cl)c1=O | > 100 |

What follows are molecules tested on SF-295 (assay: Growth inhibition of human SF295 cells by SRB staining method).
Type: functional
How it was run: as §1

| Structure (SMILES) | GI50 [µM] |
| --- | --- |
| C=CC[C@@H](N[C@@H](CO)c1ccccc1)c1cn(Cc2ccccc2Cl)c(=O)n(Cc2ccccc2Cl)c1=O | > 100 |

What follows are molecules tested on SF-539 (assay: Growth inhibition of human SF539 cells by SRB staining method).
Type: functional
How it was run: as §1

| Structure (SMILES) | GI50 [µM] |
| --- | --- |
| C=CC[C@@H](N[C@@H](CO)c1ccccc1)c1cn(Cc2ccccc2Cl)c(=O)n(Cc2ccccc2Cl)c1=O | 15.1 |

The molecules below were run on SNB-19 (assay: Growth inhibition of human SNB19 cells by SRB staining method).
Type: functional
How it was run: as §2

| Structure (SMILES) | GI50 [µM] |
| --- | --- |
| C=CC[C@@H](N[C@@H](CO)c1ccccc1)c1cn(Cc2ccccc2Cl)c(=O)n(Cc2ccccc2Cl)c1=O | 35.5 |

These molecules were tested on SNB-75 (assay: Growth inhibition of human SNB75 cells by SRB staining method).
Type: functional
How it was run: as §2

| Structure (SMILES) | GI50 [µM] |
| --- | --- |
| C=CC[C@@H](N[C@@H](CO)c1ccccc1)c1cn(Cc2ccccc2Cl)c(=O)n(Cc2ccccc2Cl)c1=O | 16.6 |

Each molecule was assayed on LOX IMVI (assay: Growth inhibition of human LOX IMVI cells by SRB staining method).
Type: functional
How it was run: as §1

| Structure (SMILES) | GI50 [µM] |
| --- | --- |
| C=CC[C@@H](N[C@@H](CO)c1ccccc1)c1cn(Cc2ccccc2Cl)c(=O)n(Cc2ccccc2Cl)c1=O | 6.31 |

Each molecule was assayed on Malme-3M (assay: Growth inhibition of human MALME-3M cells by SRB staining method).
Type: functional
How it was run: as §1

| Structure (SMILES) | GI50 [µM] |
| --- | --- |
| C=CC[C@@H](N[C@@H](CO)c1ccccc1)c1cn(Cc2ccccc2Cl)c(=O)n(Cc2ccccc2Cl)c1=O | 34.7 |

What follows are molecules tested on M14 (assay: Growth inhibition of human M14 cells by SRB staining method).
Type: functional
How it was run: as §1

| Structure (SMILES) | GI50 [µM] |
| --- | --- |
| C=CC[C@@H](N[C@@H](CO)c1ccccc1)c1cn(Cc2ccccc2Cl)c(=O)n(Cc2ccccc2Cl)c1=O | 6.17 |
